# From PubChem BioAssay
# Fh CTSL1 inh = blocks F. hepatica cathepsin L1 in PFM18AAP counter-screen | recombinant F. hepatica cathepsin L1, Z-Leu-Arg-MCA fluorescence | inhibition, % at 5.96 µM | actives 0.49% (n = 300,000) | AID 1906;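 active = inhibition above the mean of all tested compounds plus 3 SD, set per screening campaign, cut at about 17% in these data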;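 note: 0% = plate median of test compound wells and 100% = 1 µM Z-Phe-Ala-diazomethylketone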
# M18AAP inhibitor = blocks P. falciparum M18 aspartyl aminopeptidase | inhibition, % at 7.35 µM | actives 1.2% (n = 290,000) | recombinant PfM18AAP, H-Glu-NHMec fluorogenic cleavage;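 active = inhibition above the campaign mean inhibition over all tested compounds plus 3 SD, cut at about 28% in these data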;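 note: 0% = plate median of test compound wells and 100% = 2 mM ZnCl2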
# VIM-2 inh = blocks Pseudomonas aeruginosa VIM-2 metallo-beta-lactamase | purified VIM-2, nitrocefin hydrolysis, epi-absorbance fluorescence | inhibition, % at 5.6 µM | actives 0.89% (n = 290,000) | AID 1527;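 active = inhibition above the mean of all tested compounds plus 3 SD, cutoff set per screening run, cut at about 7.5% in these data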;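 note: red hydrolysis product quenches plate fluorescence so inhibitors raise well fluorescence; 0% = enzyme with DMSO and 100% = DMSO without enzyme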
# IMP-1 inh-1 = blocks Pseudomonas aeruginosa IMP-1 metallo-beta-lactamase; AID 1556; purified IMP-1, nitrocefin hydrolysis, epi-absorbance fluorescence; actives 0.45% (n = 290,000); inhibition, % at 5.6 µM;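 active = inhibition above the mean plus 3 SD of all compounds in the same screening run, cut at about 4.5% in these data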;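 note: 0% = IMP-1 with DMSO and 100% = DMSO wells lacking enzyme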
#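 assay system = purified recombinant IMP-1 metallo-beta-lactamase enzyme | schedule = 15 min preincubation plus 25 min reaction at 25 °C | signal = Epi-absorbance fluorescence, 480 nm excitation, 530 nm emission | read-out basis = percent inhibition from optical density relative to buffer-blank wells | controls = IMP-1 with DMSO as 0%, enzyme-free DMSO as 100%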
# IMP-1 inh-2 = IMP-1 inhibition, counter-screen for VIM-2 inhibitors; shares compounds with VIM-2 inh; purified IMP-1, nitrocefin hydrolysis, epi-absorbance fluorescence; inhibition, % at 5.6 µM; 1,300 tested, under 10 active; AID 1856; call rule not given here;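 note: 0% = enzyme with vehicle and 100% = vehicle without enzyme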
# VIM-2 FRET ctr = inhibits VIM-2 in FRET assay to exclude epi-absorbance artifacts | shares compounds with VIM-2 inh | purified VIM-2, CCF2 FRET substrate hydrolysis | inhibition, % at 5.6 µM | actives 23% (n = 1,300) | AID 1857;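 active = inhibition above the mean of all tested compounds plus 3 SD, cut at about 19% in these data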;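 note: 0% = VIM-2 plus DMSO and 100% = no enzyme wells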
# TEM-1 inh = TEM-1 inhibition, counter-screen for VIM-2 inhibitors. Purified TEM-1, nitrocefin hydrolysis, epi-absorbance fluorescence. inhibition, % at 5.6 µM. shares compounds with VIM-2 inh. actives 3% (n = 1,300);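 active = inhibition above that campaign's mean inhibition plus 3 SD, cut at about 0.46% in these data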;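 note: 0% = TEM-1 with DMSO and 100% = TEM-1 with 100 µM potassium clavulanate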
# Target sequence (P62593 whole entry, looked up): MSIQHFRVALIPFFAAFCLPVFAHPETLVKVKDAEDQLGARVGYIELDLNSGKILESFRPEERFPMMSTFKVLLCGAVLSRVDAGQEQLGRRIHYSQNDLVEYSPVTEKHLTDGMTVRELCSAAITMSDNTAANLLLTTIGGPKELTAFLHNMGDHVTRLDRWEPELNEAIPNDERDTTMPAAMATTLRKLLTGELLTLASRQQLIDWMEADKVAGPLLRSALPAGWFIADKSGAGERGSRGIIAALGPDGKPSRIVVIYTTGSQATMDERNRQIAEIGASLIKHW
# VIM-2 inh conf = confirmation of P. aeruginosa VIM-2 metallo-beta-lactamase inhibitors. shares compounds with VIM-2 inh. purified VIM-2, nitrocefin hydrolysis, epi-absorbance. inhibition, % at 5.6 µM. actives 96% (n = 1,300). AID 2187;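 active = inhibition of the VIM-2 beta-lactamase enzyme above about 11% from the earlier first-round screen, limit read from the data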;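 note: 0% = VIM-2 with DMSO and 100% = buffer wells without enzyme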
# * = called active by the depositor; . = no result shown. Only some compounds are listed: those with a hit (about 2.7% of all), similar ones and a draw of the others.
SMILES,Fh CTSL1 inh,M18AAP inhibitor,VIM-2 inh,IMP-1 inh-1,IMP-1 inh-2,VIM-2 FRET ctr,TEM-1 inh,VIM-2 inh conf
O=C(COC(=O)C(Cc1ccccc1)NC(=O)c1ccc(Cl)cc1)c1ccc(Cl)cc1 (configuration not stated),-4,8,-4,-3,.,.,.,.
CCC(C)NC(=O)c1ccccc1NS(=O)(=O)c1ccc(OC)c(OC)c1 (configuration not stated),-1,-3,-1,-3,.,.,.,.
C[C@@]12C(=O)N(c3ccc(C(F)(F)F)cc3)C(=O)N1[C@@H]1c3ccccc3OC[C@@H]1[C@H]2c1ccccc1,0,-3,1,-1,.,.,.,.
COc1ccc(Cc2nc3ccc(C(=O)NCc4ncc(C)[nH]4)cc3o2)cc1OC,-2,-11,38*,-2,-3,-12,-6,50*
COc1ccc2nc(SCC(=O)N3CCN(c4ccc(F)cc4)CC3)c(C#N)cc2c1,-2,0,15*,-2,-4,13,-6,42*
Cc1nc(NCCc2cnc[nH]2)c2oc3ccccc3c2n1,1,-2,71*,0,-1,-9,1.7*,84*
COc1ccccc1CC(=O)N1CCCC1,-2,9,-4,-1,.,.,.,.
C/C(=N\O)C1(C)N(O)C(C)(C)C(c2ccc(F)cc2)=[N+]1[O-] (configuration not stated),1,24,2,-1,.,.,.,.
CSc1nc(C)cc(SCCO)n1,3,-11,1,1,.,.,.,.
Cn1nc(-c2ccc(OCC(N)=O)cc2)c2ccccc2c1=O,-1,1,13*,-4,-2,0,-5,30*
CSS(=O)(=O)c1cccc2cccnc12,-2,-211,38*,-2,-2,-30,-5,43*
O=c1c(-c2n[nH]c(=S)n2-c2ccccc2)cccn1Cc1cccc(Cl)c1,0,14,25*,-4,-3,48*,-9,31*
NS(=O)(=O)c1ccc(CCNC(=O)COc2ccc3c4c(c(=O)oc3c2)CCC4)cc1,2,-2,19*,-3,-3,-4,-8,28*
Cc1nc2ccccc2c2oc(C(=O)NCCCN3CCCC(C)C3)cc12 (configuration not stated),0,-1,18*,-2,-3,2,-6,29*
CC1(C)NC(=O)N(CC(=O)OCC(=O)Nc2cc(S(=O)(=O)N3CCCCC3)ccc2Cl)C1=O,-11,3,-2,-4,.,.,.,.
Cc1oc2cc(O)cc(C)c2c(=O)c1-c1cnn(-c2ccccc2)c1,-4,0,-1,-1,.,.,.,.
CCOC(=O)c1cnc(-n2nc(C)cc2C)nc1Nc1ccc(N(C)C)cc1,2,-4,26*,-4,-5,-35,-5,75*
CCc1cc(=O)oc2cc(C)cc(OCC(=O)NCc3ccncc3)c12,-1,-7,20*,-1,-2,-3,-6,30*
COc1ccc2cc(C#N)c(SCC(=O)N3CCCC3)nc2c1,0,3,-3,-1,.,.,.,.
CCCCN(CC)C(=O)c1cc2c(=O)n3cccc(C)c3nc2s1,4,-12,12*,-1,-2,-5,-4,19*
C/C(=N/Nc1ccccc1[N+](=O)[O-])c1ccc([N+](=O)[O-])cc1,0,-3,-2,-5,.,.,.,.
O=C(C1CCCO1)N1N=C(c2ccc(Br)cc2)CC1c1ccco1 (configuration not stated),0,1,18*,-2,-3,57*,-5,36*
O=C(O)c1ccc(Nc2nc3c(s2)CCCC3)cc1,1,11,1,2,.,.,.,.
Cc1nn(-c2ccc(Cl)cc2)c(=O)c2ccccc12,-6,0,-3,-3,.,.,.,.
COc1ccc(-c2cc(C(F)(F)F)n3nc(C(=O)NCCCn4ccnc4)cc3n2)cc1,8,4,29*,-3,-2,-13,-6,48*
SMILES,Fh CTSL1 inh,M18AAP inhibitor,VIM-2 inh,IMP-1 inh-1,IMP-1 inh-2,VIM-2 FRET ctr,TEM-1 inh,VIM-2 inh conf
C=CCn1c(=N)c(C(=O)OCC)cc2c(=O)n3cccc(C)c3nc21,1,3,13*,-3,-3,-44,-5,26*
CCc1ccc(NC(=O)Cc2ccc(OC)cc2)cc1,-5,-9,-2,0,.,.,.,.
Cc1cc(OC(C)C(=O)NCCCN2CCCC2=O)c2c(C)c(C)c(=O)oc2c1 (configuration not stated),-2,-6,0,-4,.,.,.,.
Cc1nc(SCc2ccc(O)c([N+](=O)[O-])c2)n[nH]1,-1,15,1,-5,.,.,.,.
C=CCNC(=O)COC(=O)c1ccc(Sc2nncn2C)c([N+](=O)[O-])c1,-5,0,-2,-3,.,.,.,.
CCC(C)NC(=O)c1cc2c(=O)n3cccc(C)c3nc2s1 (configuration not stated),2,-1,20*,-3,-3,-6,-3,27*
CCCN(CCC)c1nc(N(CCC)CCC)[nH]c(=O)n1,1,-5,-2,-2,.,.,.,.
O=C(O)Cn1c2c(c3ccccc31)CSc1ccc(Cl)cc1-2,1,3,15*,2,0,12,-4,20*
O=C(C[n+]1cc(-c2ccc(Cl)cc2)n2c1CCCCC2)c1ccccc1,5,-2,-3,-2,.,.,.,.
Cc1ccc(C(=O)Nc2nnc(CC(=O)N/N=C/c3ccncc3)s2)cc1,-1,5,-4,-5,.,.,.,.
O=C(NC(=S)Nc1ccccc1N1CCCC1)c1ccccc1Br,23*,27,17*,-3,-3,4,-8,2
COc1ccc(/C(C)=N\NS(=O)(=O)c2ccccc2)cc1OC,0,1,-1,-4,.,.,.,.
CCOc1ccc(N2C(=O)C3ON(c4ccccc4)C(c4ccco4)C3C2=O)cc1 (configuration not stated),5,2,-2,-2,.,.,.,.
CC(=O)c1ccc(-c2cc([C@H]3[C@H]4C=CC[C@@H](C)[C@@H]4C(=O)N3Cc3ccccc3)ccc2F)cc1,3,.,.,.,.,.,.,.
O=C(COc1ccc2c(c1)oc(=O)c1ccccc12)NCCCN1CCOCC1,-2,-5,20*,-2,-3,3,-8,33*
COc1ccc(C(=O)Nc2ccc(N3CCN(C)CC3)cc2)cc1,-1,-7,15*,-6,-2,2,-2,26*
CC(/C=N/NC(=S)Nc1cccc(S(=O)(=O)N(C)C)c1)c1ccccc1 (configuration not stated),1,33*,46*,-4,-2,67*,-3,52*
CN1CCN(C(=O)c2ccc(-c3nn(C)c(=O)c4ccccc34)cc2)CC1,0,16,70*,-4,-1,-8,1.5*,79*
CCNc1nn2ccccc2c1/C=C(\C#N)C(=O)OCC,3,4,2,-3,.,.,.,.
COCCNC(=S)NNC(=O)c1ccc(-n2cnnn2)cc1,-1,11,-3,-4,.,.,.,.
CN1CCN(C(=O)CSc2ccc(C(F)(F)F)cc2[N+](=O)[O-])CC1,0,-12,13*,0,-3,-2,-6,38*
CCCNC(=O)COc1ccc(-c2nn(C)c(=O)c3ccccc23)cc1,0,-3,13*,-1,-2,-1,-3,20*
